The text below walks through data of publication PMC3944078 (ACS chemical biology, 2013).

For data set [1], the target named is T1, myoc-OLF (Homo sapiens, UniProt Q99972).
T1 sequence (Q99972 244-503 limits assumed): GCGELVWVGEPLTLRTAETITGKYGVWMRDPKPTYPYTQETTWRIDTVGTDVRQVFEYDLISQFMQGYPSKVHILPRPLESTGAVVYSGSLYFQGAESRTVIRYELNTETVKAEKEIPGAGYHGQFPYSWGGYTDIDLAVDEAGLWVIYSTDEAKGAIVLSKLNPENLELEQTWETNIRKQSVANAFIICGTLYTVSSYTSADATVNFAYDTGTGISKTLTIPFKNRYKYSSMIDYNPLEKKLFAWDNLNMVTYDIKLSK
The experiment in a line: Differential scanning fluorimetry. It counts as binding. Conditions: DSF; hits at concentrations used for screening. On the technique in general: DSF heats the sample and reads unfolding from a dye or from intrinsic fluorescence.

In data set [2] the target is T1, myoc-OLF. The experiment in a line: SPR binding to immobilized myoc-OLF. Conditions: for Binding mode by SPR: sensorgram inspection. On the technique in general: SPR reads the build-up and loss of mass on a sensor chip optically.
Data set [3] is described as follows: Solubility behavior under SPR conditions. The class given is physicochemical.
Data set [4] deals with T2, MBP (Escherichia coli, UniProt P0AEX9). The experiment in a line: CARS with MBP, SO fluorescence, 96-well. It counts as binding, E. coli. As to conditions: for Change in SO fluorescence in the presence of MBP: negative controls, 0–1 mM.
Data set [5] deals with T2, MBP. The experiment in a line: DSF thermal stability of MBP with ligands. Conditions: 1 µM MBP, 1mM ligand. It counts as binding, E. coli.
Data set [6] deals with E. coli MBP. As to conditions: MBP ligand; cited from earlier work.
Data set [7] deals with T1, myoc-OLF. The experiment in a line: myoc-OLF amyloid fibrillization assay. The class given is biochemical. Conditions: for myoc-OLF fibrillization (ThT fluorescence): ~3 d, 96-well format; for Fibrils/deposits by AFM: after fibrillization assay.
Data set [8] has as its system HEK-cell line stably expressing I477N-mutant myocilin. The experiment in a line: Mutant myocilin cellular secretion assay. It counts as cell-based. Conditions: 20, 100, 200 µM compound, 24 h, immunoblotting of media.
Data set [9] is described as follows: Solubility in cell media. It counts as physicochemical. Conditions: addition to cell media.
Data set [10] has as its system HEK-cell line stably expressing I477N-mutant myocilin. The experiment in a line: Cellular toxicity profile. It counts as cell-based. Conditions: up to 200 µM.
The target in data set [11] is T1, myoc-OLF. The experiment in a line: CARS with myoc-OLF, TMAO dose-dependent SO fluorescence, 96-well. The class given is binding. As to conditions: 1 µM myoc-OLF, 0.6 M GdnHCl. The method, boiled down:
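myoc-OLF was expressed as a Factor Xa-cleavable MBP fusion and purified. TMAO was titrated at 0−1 M, and protein was added last, just before fluorescence readings. The signal window was the SO fluorescence difference with versus without 1 M TMAO.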

The mark [12] stands for this setting: standard SPR conditions, compounds dissolved in 5% DMSO.
The mark [13] stands for this setting: standard SPR conditions, 5% DMSO.

Read-outs that look alike come from different tables or passages of the source.

Regarding `O=c1c(O)c(-c2cc(O)c(O)c(O)c2)oc2cc(O)cc(O)c12` [Myricetin], the thermal shift (ΔTm) in data set [1] amounted to 1.7 ± 0.0 °C. For the same molecule, the “Binding mode by SPR” value in [2] is “bind non-specifically”. The “Kd from SPR” value in data set [2] (setting [12]) was “linear dose-response”.
For `O=c1c(O)c(-c2ccc(O)cc2O)oc2cc(O)cc(O)c12` [Morin], the ΔTm in [1] was −0.4 ± 0.4 °C. In data set [2], the “Binding mode by SPR” value is “non-stoichiometric binders”. Further, the “Kd from SPR” value in [2] (with surfactant P-20 in buffer solution) is “weak sigmoidal response ^c, ^d”. Also, the Solubility behavior result in data set [3] (setting [13]) is on record as “poor solubility behavior”.
With `NC(=O)CI` [iodoacetamide], the “Change in SO fluorescence in the presence of MBP” value in data set [4] is “Neither”.
Consider `OC[C@H]1O[C@H](O[C@H]2[C@H](O)[C@@H](O)[C@@H](O[C@H]3[C@H](O)[C@@H](O)[C@@H](O[C@H]4[C@H](O)[C@@H](O)C(O)O[C@@H]4CO)O[C@@H]3CO)O[C@@H]2CO)[C@H](O)[C@@H](O)[C@@H]1O` (stereo partly drawn) [maltotetraose], for which the “Change in melting temperature (ITm)” value in [5] was 10 K.
On to `OC[C@@H](O)[C@@H](O[C@H]1O[C@H](CO)[C@@H](O)[C@H](O)[C@H]1O)[C@H](O)[C@@H](O)CO` [maltitol], for which the “Change in melting temperature (ITm)” value in [5] is reported as 0.9 K. The “Concentration by which a decrease in SO fluorescence was seen” value in [4] (2 µM MBP, 0.6 M GdnHCl) is reported as ~ 10 µM. The Kd in data set [6] was 50 µM.
In the case of `O=S(=O)(F)Cc1ccccc1` [PMSF], in [4], the “Change in SO fluorescence in the presence of MBP” value is “Neither”.
As to `CC(C)(C)c1cc(/C=C(\C#N)C(N)=S)cc(C(C)(C)C)c1O` [Tyrphostin AG 879], the ΔTm in data set [1] was −0.8 ± 0.0 °C. Also, the Kd in [2] (read-out: Kd from SPR, with surfactant P-20 in buffer solution) stood at 38.6 ± 12.7 µM. In data set [2] (surfactant P-20 present in SPR buffer), the “Binding stoichiometry from SPR” value is “stoichiometric binding”. Moreover, the Solubility behavior result in data set [3] is reported as “poor solubility behavior”.
In the case of `O=C(CCc1ccc(O)cc1)c1c(O)cc(O)cc1O` [Phloretin], the thermal shift (ΔTm) in data set [1] worked out at 1.2 ± 0.0 °C. For the same molecule, in data set [2], the “Binding mode by SPR” value is “bind non-specifically”. Besides, the “Kd from SPR” value in data set [2] (setting [12]) was “linear dose-response”.
With `O=C1Nc2ccccc2C1=Cc1cc(Br)c(O)c(Br)c1` [G5], in data set [7], the “myoc-OLF fibrillization (ThT fluorescence)” value (“myoc-OLF fibrillization” for short) is “potent fibril inhibition”. Besides, the “Secretion of I477N-mutant myocilin” value in [8] is reported as “increased I477N-mutant myocilin secretion in a dose-dependent manner”. The “Solubility in cell media” value in data set [9] was “adequate solubility”. In [10], the Cellular toxicity profile result was “adequate”.
On to `O=C(O)C1=CC(=C(c2ccc(O)c(C(=O)O)c2)c2ccc(O)c(C(=O)O)c2)C=CC1=O` [Aurintricarboxilic acid, Aurintricarboxylic acid], for which, in [1], the ΔTm worked out at 0.3 ± 0.2 °C. This molecule registered a dissociation constant Kd in data set [2] of 17.1 ± 9.6 µM. Further, in data set [7], the “Fibrils/deposits by AFM” value is given as “high levels of deposits similar to vehicle control” and the “myoc-OLF fibrillization” value was “increase in ThT fluorescence”.
Turning to `O=C(Nc1ccc([N+](=O)[O-])cc1Cl)c1cc(Cl)ccc1O` [Niclosamide], in data set [1], the shift in melting temperature (ΔTm) turned out to be 0.0 ± 0.2 °C. For the same molecule, in data set [2], the “Binding mode by SPR” value is reported as “failed to elicit an interpretable response”. For the same molecule, in [2] (setting [12]), the “Kd from SPR” value is given as “no detectable binding ^d”. The Solubility behavior result in [3] (setting [13]) is “poor solubility behavior”.
For the molecule `O=C(/C=C/c1ccc(O)cc1)c1ccc(O)cc1O` [Isoliquiritigenin], the “Binding mode by SPR” value in data set [2] is reported as “bind non-specifically”. For the same molecule, the “Kd from SPR” value in data set [2] (setting [12]) is reported as “linear dose-response”.
With `CC(=O)c1c(O)c(C)c(O)c(Cc2c(O)c3c(c(C(=O)/C=C/c4ccccc4)c2O)OC(C)(C)C=C3)c1O` [Rottlerin], in data set [2], the Kd stood at 30.1 ± 0.6 µM and the “Binding mode by SPR” value was “promiscuous binder”.
Turning to `Oc1cc(O)cc(/C=C/c2ccc(O)c(O)c2)c1` [Piceatannol], in data set [1], the ΔTm was −0.4 ± 0.1 °C. For the same molecule, the “Binding mode by SPR” value in [2] is “non-stoichiometric binders”. Moreover, the “Kd from SPR” value in data set [2] (setting [12]) was “sigmoidal dose-response”.
Take `O=c1cc(-c2ccc(O)cc2)oc2cc(O)cc(O)c12` [Apigenin, 4’,5,7-trihydroxyflavone]: the ΔTm in [1] was −0.3 ± 0.2 °C. For the same molecule, in data set [7], the “Fibrils/deposits by AFM” value was “no fibrils apparent” and the “myoc-OLF fibrillization” value is “decreased myoc-OLF fibrillization in a dose-dependent manner”. Besides, the “Solubility in cell media” value in [9] was “precipitated upon addition to the cell media”.
On to `C[N+](C)(C)[O-]` [TMAO, trimethylamine-N-oxide], for which the “Concentration by which the decrease in SO fluorescence levels off” value in data set [11] is no more than 1 M.
With `O=c1cc(-c2ccccc2)oc2c(O)c(O)ccc12` [A1, 7,8-dihydroxyflavone], in data set [7], the “myoc-OLF fibrillization” value is listed as “dose-dependent decrease in myoc-OLF fibrilization”. The “Secretion of I477N-mutant myocilin” value in [8] is listed as “increased I477N-mutant myocilin secretion in a dose-dependent manner”. Further, in [9], the “Solubility in cell media” value was “adequate solubility”. Also, the Cellular toxicity profile result in [10] is reported as “adequate”.
Take `O=C1Nc2ccc(I)cc2C1=Cc1cc(Br)c(O)c(Br)c1` [GW5074, 3-(3,5-dibromo-4-hydroxybenzylidine-5-iodo-1,3-dihydro-indol-2-one)]: the thermal shift (ΔTm) in data set [1] was 0.2 ± 0.0 °C. In addition, the dissociation constant Kd in data set [2] (read-out: Kd from SPR, standard SPR conditions, compounds dissolved in 5% DMSO) came out at 33.5 ± 20.9 µM. Moreover, in [7], the “Fibrils/deposits by AFM” value is listed as “no fibrils apparent” and the “myoc-OLF fibrillization” value is recorded as “decreased myoc-OLF fibrillization in a dose-dependent manner”. Also, the Solubility behavior result in data set [3] (setting [13]) is on record as “poor solubility behavior”. For the same molecule, in data set [9], the “Solubility in cell media” value was “precipitated upon addition to the cell media”.
`OC[C@H]1O[C@H](O[C@H]2[C@H](O)[C@@H](O)C(O)O[C@@H]2CO)[C@H](O)[C@@H](O)[C@@H]1O` (mixture of isomers) [Maltose, maltose]: in [5], the “Change in melting temperature (ITm)” value was determined as 10 K. Also, the “Decrease in SO fluorescence intensity” value in data set [4] (at low micromolar concentrations, 2 µM MBP, 0.6 M GdnHCl) is 50%. Moreover, the Kd in [6] was 1 µM.

The term ΔTm denotes the change in melting temperature against a reference sample. What is called Kd is the free concentration of one partner at which half of the binding sites on the other are occupied at equilibrium, for simple one-to-one binding.
